Measurements: ChEMBL document CHEMBL1153536, “5-lipoxygenase-activating protein inhibitors: development of 3-[3-tert-butylsulfanyl-1-[4-(6-methoxy-pyridin-3-yl)-benzyl]-5-(pyridin-2-ylmethoxy)-1H-indol-2-yl]-2,2-dimethyl-propionic acid (AM103)” (J Med Chem, 2009)
pIC50: −log10 of the molar value.

Tests used:
Blood = test: Inhibition of calcium ionophore A-23187-stimulated LTB4 production in human whole blood by ELISA; type: functional, tissue-based
How it was run: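 Heparinized human whole blood preincubated 15 min at 37 °C with compound in DMSO. Stimulated 30 min at 37 °C with A23187 (2 μL of 1.5 mM into 150 μL). Plasma LTB4 measured by ELISA at 1:100 dilution; IC50 by nonlinear regression. A single value is one assay averaging two donors.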

[1] = target: T1, Arachidonate 5-lipoxygenase-activating protein (Homo sapiens, UniProt P20292); test: Displacement of [3H]3-[5-(pyrid-2-ylmethoxy)-3-tert-butylthio-1-benzyl-indol-2-yl]-2,2-dimethylpropionic acid from FLAP in human polymorphonuclear cell membrane
T1 sequence (P20292 whole entry): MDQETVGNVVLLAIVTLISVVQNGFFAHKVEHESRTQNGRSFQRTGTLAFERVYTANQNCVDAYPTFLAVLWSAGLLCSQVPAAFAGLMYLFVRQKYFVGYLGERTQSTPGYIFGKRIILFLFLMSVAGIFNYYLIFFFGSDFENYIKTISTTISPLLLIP

[2] = Inhibition of calcium ionophore A-23187-stimulated LTB4 production in human leukocytes by ELISA; type: functional, cell-based; conditions: Leukocyte
How it was run: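 Dextran-sedimented, hypotonically lysed human leukocytes at 1.25 × 10^5 cells/mL, preincubated 5 min at 37 °C with compound in DMSO. Stimulated 5 min at 37 °C with A23187 (5 μL of 0.5 mM into 250 μL). Supernatant LTB4 measured by ELISA at 1:4 dilution; IC50 by nonlinear regression of % inhibition vs log concentration.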

Cytochrome P450 2D6 = Cytochrome P450 2D6 (Homo sapiens, UniProt P10635); test: Inhibition of CYP2D6; type: ADME
Cytochrome P450 2C9 = Cytochrome P450 2C9 (Homo sapiens, UniProt P11712); test: Inhibition of CYP2C9; type: ADME
Cytochrome P450 3A4 [3] = target: T2, Cytochrome P450 3A4 (Homo sapiens, UniProt P08684); test: Inhibition of CYP3A4 assessed as inhibition rate
Cytochrome P450 3A4 [4] = target: T2, Cytochrome P450 3A4; test: Inhibition of CYP3A4; type: ADME
[5] = Volume of distribution at steady state in Sprague-Dawley rat at 2 mg/kg, iv and 10 mg/kg, po; type: ADME, organism-based; conditions: in vivo, read-out: Vdss
How it was run: (§1)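 Male rats fasted overnight, 2 or 3 per route. Dosing was 2 mg/kg i.v. as a jugular bolus in PEG400/ethanol/water (40/10/50) and 10 mg/kg p.o. by gavage in 0.5% methylcellulose. Jugular cannula blood was sampled up to 24 h (8-9 samples). Plasma was acetonitrile-precipitated with buspirone internal standard and quantified by LC-MS/MS, positive ESI MRM, calibration […], LLOQ 1-5 ng/mL.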

[6] = Cmax in Sprague-Dawley rat after 10 mg/kg oral dose; type: ADME, organism-based; parameters: dose 10 mg/kg, route oral; conditions: in vivo; how it was run: as §1
[7] = Half life in Sprague-Dawley rat at 2 mg/kg, iv; type: ADME, organism-based; parameters: dose 2 mg/kg, route intravenous; conditions: in vivo; how it was run: as §1
Rattus norvegicus = test: (§2) Bioavailability in Sprague-Dawley rat at 2 mg/kg, iv and 10 mg/kg, po; type: ADME, organism-based; conditions: in vivo; how it was run: as §1
[8] = target: Prostaglandin G/H synthase 1 (Homo sapiens, UniProt P23219); test: Inhibition of COX1 in human whole blood; type: tissue-based
[9] = AUC in Sprague-Dawley rat at 10 mg/kg, po; type: ADME, organism-based; parameters: dose 10 mg/kg, route oral; conditions: plasma; how it was run: as §1
[10] = Clearance in Sprague-Dawley rat at 2 mg/kg, iv and 10 mg/kg, po; type: ADME, organism-based; conditions: in vivo; how it was run: as §1
[11] = as §2; type: ADME, organism-based; conditions: Sprague-Dawley, in vivo; how it was run: as §1

Chain of Cytochrome P450 2D6 (P10635 whole entry): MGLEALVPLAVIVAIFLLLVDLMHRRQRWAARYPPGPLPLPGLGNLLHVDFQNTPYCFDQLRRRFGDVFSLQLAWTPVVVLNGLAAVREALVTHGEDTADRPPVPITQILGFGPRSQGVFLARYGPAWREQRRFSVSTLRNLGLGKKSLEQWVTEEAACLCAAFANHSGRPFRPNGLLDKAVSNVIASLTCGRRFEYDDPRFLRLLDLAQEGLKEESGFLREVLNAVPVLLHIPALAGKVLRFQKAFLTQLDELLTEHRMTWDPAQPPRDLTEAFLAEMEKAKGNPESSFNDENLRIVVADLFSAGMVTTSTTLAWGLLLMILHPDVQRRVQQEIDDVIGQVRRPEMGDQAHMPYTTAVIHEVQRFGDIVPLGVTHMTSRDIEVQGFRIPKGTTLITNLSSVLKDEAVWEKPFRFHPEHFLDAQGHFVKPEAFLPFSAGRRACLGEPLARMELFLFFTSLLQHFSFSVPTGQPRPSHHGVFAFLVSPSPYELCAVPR
Chain of Cytochrome P450 2C9 (P11712 whole entry): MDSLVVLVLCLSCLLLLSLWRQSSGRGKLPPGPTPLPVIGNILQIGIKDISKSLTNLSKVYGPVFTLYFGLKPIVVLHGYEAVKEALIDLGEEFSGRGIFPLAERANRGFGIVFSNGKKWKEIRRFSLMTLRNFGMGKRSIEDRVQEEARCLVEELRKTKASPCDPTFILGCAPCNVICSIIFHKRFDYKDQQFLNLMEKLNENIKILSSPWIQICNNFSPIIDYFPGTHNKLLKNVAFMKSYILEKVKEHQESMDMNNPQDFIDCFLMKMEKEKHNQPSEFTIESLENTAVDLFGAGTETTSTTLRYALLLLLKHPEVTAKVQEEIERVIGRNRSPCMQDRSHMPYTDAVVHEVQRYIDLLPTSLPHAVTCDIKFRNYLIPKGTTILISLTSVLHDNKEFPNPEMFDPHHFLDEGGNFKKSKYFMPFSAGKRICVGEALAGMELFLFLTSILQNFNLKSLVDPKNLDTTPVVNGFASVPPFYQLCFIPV
T2 sequence (P08684 whole entry): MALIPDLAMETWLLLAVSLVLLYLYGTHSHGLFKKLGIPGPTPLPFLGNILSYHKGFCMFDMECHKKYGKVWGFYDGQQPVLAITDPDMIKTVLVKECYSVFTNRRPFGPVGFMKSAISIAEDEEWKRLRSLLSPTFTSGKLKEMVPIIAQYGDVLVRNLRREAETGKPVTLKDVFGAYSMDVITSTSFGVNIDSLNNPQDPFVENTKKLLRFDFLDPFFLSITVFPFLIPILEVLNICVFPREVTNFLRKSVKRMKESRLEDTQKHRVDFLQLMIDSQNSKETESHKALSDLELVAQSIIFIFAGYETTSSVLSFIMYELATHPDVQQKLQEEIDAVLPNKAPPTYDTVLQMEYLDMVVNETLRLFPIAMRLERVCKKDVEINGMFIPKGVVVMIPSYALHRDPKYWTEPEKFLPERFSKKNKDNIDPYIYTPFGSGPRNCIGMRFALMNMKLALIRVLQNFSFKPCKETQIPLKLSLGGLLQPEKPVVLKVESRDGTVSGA
Chain of Prostaglandin G/H synthase 1 (P23219 whole entry): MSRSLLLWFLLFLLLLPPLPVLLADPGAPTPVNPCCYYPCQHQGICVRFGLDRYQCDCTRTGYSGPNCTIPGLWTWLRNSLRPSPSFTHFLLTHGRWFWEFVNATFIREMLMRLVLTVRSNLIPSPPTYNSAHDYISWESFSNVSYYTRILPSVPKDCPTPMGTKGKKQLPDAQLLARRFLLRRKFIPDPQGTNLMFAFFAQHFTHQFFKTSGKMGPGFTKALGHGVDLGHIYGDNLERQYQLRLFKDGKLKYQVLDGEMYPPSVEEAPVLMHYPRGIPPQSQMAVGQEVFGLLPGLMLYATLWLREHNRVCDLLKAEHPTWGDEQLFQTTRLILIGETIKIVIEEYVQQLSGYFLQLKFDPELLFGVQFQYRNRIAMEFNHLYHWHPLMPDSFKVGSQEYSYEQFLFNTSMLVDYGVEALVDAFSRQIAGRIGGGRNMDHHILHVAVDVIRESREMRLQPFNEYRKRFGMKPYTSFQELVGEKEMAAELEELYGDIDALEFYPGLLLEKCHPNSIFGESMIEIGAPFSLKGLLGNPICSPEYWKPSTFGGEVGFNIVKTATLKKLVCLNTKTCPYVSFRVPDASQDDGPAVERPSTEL

| SMILES | pIC50 (Blood) | pIC50 [1] | pIC50 [2] | pIC50 (Cytochrome P450 2D6) | pIC50 (Cytochrome P450 2C9) | TDI (Cytochrome P450 3A4 [3]) | further results |
| --- | --- | --- | --- | --- | --- | --- | --- |
| CC(C)(C)Sc1c(CC(C)(C)C(=O)O)n(Cc2ccc(-c3cnccn3)cc2)c2ccc(OCc3ccccn3)cc12 | 5.78 | 7.55 | 7.92 | – | – | – | – |
| CC(C)(Cc1c(C(=O)C2CCC2)c2cc(OCc3ccccn3)ccc2n1Cc1ccc(-c2nccs2)cc1)C(=O)O | 4.47 | 6.35 | 6.89 | – | – | – | – |
| CC(C)(C)Sc1c(CC(C)(C)C(=O)O)n(Cc2ccc(-c3cncnc3)cc2)c2ccc(OCc3ccccn3)cc12 | 5.98 | 8.11 | 8.48 | – | – | – | – |
| CC(C)(C)Sc1c(CC(C)(C)C(=O)O)n(Cc2ccc(Cl)cc2)c2ccc(OCc3ccc4ccccc4n3)cc12 [QUIFLAPON] | 6.27 | – | 9.30 | 4.96 | 6.30 | 0.009 min⁻¹ | – |
| COc1ccc(-c2ccc(Cn3c(CC(C)(C)C(=O)O)c([S+]([O-])C(C)(C)C)c4cc(OCc5ccccn5)ccc43)cc2)cn1 (stereo unspecified) | – | 6.10 | 5.70 | – | – | – | – |
| COc1ccc(-c2ccc(Cn3c(CC(C)(C)C(=O)O)c(SC(C)(C)C)c4cc(OCc5ccccn5)ccc43)cc2)nn1 | 5.80 | 8.40 | 8.44 | < 4.52 | 4.57 | – | pIC50 (Cytochrome P450 3A4 [4]): 4.82; Vd [5]: 0.47 L/kg; Cmax [6]: 7900 ng/mL; half-life [7]: 2.1 h; F (Rattus norvegicus): 42% |
| Cc1cnc(-c2ccc(Cn3c(CC(C)(C)C(=O)O)c(SC(C)(C)C)c4cc(OCc5ccccn5)ccc43)cc2)s1 | – | 8.32 | – | – | – | 0.014 min⁻¹ | – |
| Cc1csc(-c2ccc(Cn3c(CC(C)(C)C(=O)O)c(SC(C)(C)C)c4cc(OCc5ccccn5)ccc43)cc2)n1 | – | 8.14 | – | – | – | 0.006 min⁻¹ | – |
| CC(C)(Cc1cc2cc(OCc3ccccn3)ccc2n1Cc1ccc(-c2nccs2)cc1)C(=O)O | 5.26 | 6.52 | 7.72 | – | – | – | – |
| CC(C)(C)Sc1c(CC(C)(C)C(=O)O)n(Cc2ccc(-c3ncccn3)cc2)c2ccc(OCc3ccccn3)cc12 | 5.92 | 8.16 | 8.19 | < 5.00 | < 5.00 | – | pIC50 (Cytochrome P450 3A4 [4]): < 5.00 |
| COc1ccc(-c2cccc(Cn3c(CC(C)(C)C(=O)O)c(SC(C)(C)C)c4cc(OCc5ccccn5)ccc43)c2)cn1 | 6.03 | 8.26 | 8.92 | – | – | – | pIC50 [8]: 6.38 |
| CC(C)(C)Sc1c(CC(C)(C)C(=O)O)n(Cc2ccc(-c3nccs3)cc2)c2ccc(OCc3ccccn3)cc12 | 6.56 | 8.32 | 9.00 | 5.40 | 5.04 | 0.033 min⁻¹ | AUC [9]: 9540 ng·h/mL; clearance [10]: 8.6 mL/min/kg; pIC50 (Cytochrome P450 3A4 [4]): 5.85; Vd [5]: 0.71 L/kg; Cmax [6]: 4300 ng/mL; half-life [7]: 6.3 h; bioavailability [11]: 50% |
